{"source": "ChEMBL document CHEMBL4052618", "about": "“Design, synthesis, SAR discussion, in vitro and in vivo evaluation of novel selective EGFR modulator to inhibit L858R/T790M double mutants” (Eur J Med Chem, 2017)", "key": {"[1]": {"test": "Half life in human liver microsomes", "assay_type": "ADME, microsome"}, "[2]": {"test": "MRT in Sprague-Dawley rat at 1 mg/kg, iv by LC-MS/MS analysis", "assay_type": "ADME, organism-based", "details": "in vivo", "in_short": "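Male Sprague-Dawley rats (200-240 g) received 1 mg/kg by tail-vein injection in 2% DMSO, 20% PEG400 and 78% buffered saline, or 10 mg/kg by oral gavage in 0.5% methylcellulose. Orbital sinus blood was drawn into heparinized tubes at 2, 5, 15 and 30 min and at 1, 2, 4, 8, 12 and 24 h, then centrifuged. Plasma was measured by LC/MS/MS in SRM mode, with non-compartmental analysis.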"}, "NCI-H1975 [3]": {"system": "NCI-H1975", "test": "In vivo anti tumor activity against human NCI-H1975 cells xenografted in nude C.B-17 SCID mouse model assessed as tumor volume at 5 mg/kg, ig for 18 days measured twice a week (reference value: 948.05 mm3)", "assay_type": "functional"}, "NCI-H1975 [4]": {"system": "NCI-H1975", "test": "In vivo anti tumor activity against human NCI-H1975 cells xenografted in nude C.B-17 SCID mouse model assessed as tumor growth inhibition at 20 mg/kg, ig for 18 days measured twice a week relative to control", "assay_type": "functional", "details": "NCI-H1975, po, 432 h, read-out: TGI", "in_short": "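H1975 s.c. xenografts (5 × 10^6 cells) were grown in C.B-17 SCID mice and randomized at 100-150 mm3 (n = 9). Mice were dosed intragastrically once daily for 18 days against a PBS control. TGI% = (TWcontrol − TWtreatment)/TWcontrol × 100, where TW is the mean tumor weight on day 18.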"}, "[5]": {"biological_target": "CDK2/Cyclin A2 (Homo sapiens) (UniProt P24941+P20248)", "test": "Inhibition of CDK2/cyclin A (unknown origin) at 1 uM relative to control", "assay_type": "protein-complex assay"}, "[6]": {"biological_target": "Casein kinase I isoform epsilon (Homo sapiens) (UniProt P49674)", "sequence (P49674 whole entry, looked up, canonical isoform)": "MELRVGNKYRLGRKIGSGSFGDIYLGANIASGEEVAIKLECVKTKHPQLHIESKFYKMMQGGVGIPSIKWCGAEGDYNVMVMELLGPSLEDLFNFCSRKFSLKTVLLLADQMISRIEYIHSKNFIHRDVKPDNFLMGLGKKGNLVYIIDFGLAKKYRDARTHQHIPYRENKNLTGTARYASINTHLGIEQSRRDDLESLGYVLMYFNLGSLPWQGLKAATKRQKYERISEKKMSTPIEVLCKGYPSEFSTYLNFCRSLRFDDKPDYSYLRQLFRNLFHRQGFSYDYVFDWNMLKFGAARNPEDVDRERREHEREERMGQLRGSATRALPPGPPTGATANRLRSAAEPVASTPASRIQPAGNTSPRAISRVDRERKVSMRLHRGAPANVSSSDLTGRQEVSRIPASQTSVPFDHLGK", "test": "Inhibition of CSNK1E (unknown origin) at 1 uM relative to control"}, "[7]": {"biological_target": "Tyrosine-protein kinase Lyn (Homo sapiens) (UniProt P07948)", "sequence (P07948 2-512 limits assumed)": "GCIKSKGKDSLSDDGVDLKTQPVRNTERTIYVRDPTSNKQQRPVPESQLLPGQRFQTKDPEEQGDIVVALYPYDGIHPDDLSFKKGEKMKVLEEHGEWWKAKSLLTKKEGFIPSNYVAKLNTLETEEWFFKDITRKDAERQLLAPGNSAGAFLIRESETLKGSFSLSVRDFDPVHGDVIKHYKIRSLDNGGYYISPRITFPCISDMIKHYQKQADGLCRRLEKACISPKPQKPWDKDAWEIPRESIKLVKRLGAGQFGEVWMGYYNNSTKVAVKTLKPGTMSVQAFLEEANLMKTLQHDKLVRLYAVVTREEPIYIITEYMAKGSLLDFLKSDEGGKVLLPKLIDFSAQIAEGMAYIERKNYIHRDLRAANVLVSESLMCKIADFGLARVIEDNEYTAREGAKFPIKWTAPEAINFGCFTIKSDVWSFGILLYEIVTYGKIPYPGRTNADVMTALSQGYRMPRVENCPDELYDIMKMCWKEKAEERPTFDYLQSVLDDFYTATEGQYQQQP", "test": "Inhibition of LYN-B (unknown origin) at 1 uM relative to control"}, "[8]": {"biological_target": "Hepatocyte growth factor receptor (Homo sapiens) (UniProt P08581)", "test": "Inhibition of MET (cMet) (unknown origin) at 1 uM relative to control"}, "[9]": {"biological_target": "Rho-associated protein kinase 2 (Homo sapiens) (UniProt O75116)", "sequence (O75116 whole entry, looked up)": "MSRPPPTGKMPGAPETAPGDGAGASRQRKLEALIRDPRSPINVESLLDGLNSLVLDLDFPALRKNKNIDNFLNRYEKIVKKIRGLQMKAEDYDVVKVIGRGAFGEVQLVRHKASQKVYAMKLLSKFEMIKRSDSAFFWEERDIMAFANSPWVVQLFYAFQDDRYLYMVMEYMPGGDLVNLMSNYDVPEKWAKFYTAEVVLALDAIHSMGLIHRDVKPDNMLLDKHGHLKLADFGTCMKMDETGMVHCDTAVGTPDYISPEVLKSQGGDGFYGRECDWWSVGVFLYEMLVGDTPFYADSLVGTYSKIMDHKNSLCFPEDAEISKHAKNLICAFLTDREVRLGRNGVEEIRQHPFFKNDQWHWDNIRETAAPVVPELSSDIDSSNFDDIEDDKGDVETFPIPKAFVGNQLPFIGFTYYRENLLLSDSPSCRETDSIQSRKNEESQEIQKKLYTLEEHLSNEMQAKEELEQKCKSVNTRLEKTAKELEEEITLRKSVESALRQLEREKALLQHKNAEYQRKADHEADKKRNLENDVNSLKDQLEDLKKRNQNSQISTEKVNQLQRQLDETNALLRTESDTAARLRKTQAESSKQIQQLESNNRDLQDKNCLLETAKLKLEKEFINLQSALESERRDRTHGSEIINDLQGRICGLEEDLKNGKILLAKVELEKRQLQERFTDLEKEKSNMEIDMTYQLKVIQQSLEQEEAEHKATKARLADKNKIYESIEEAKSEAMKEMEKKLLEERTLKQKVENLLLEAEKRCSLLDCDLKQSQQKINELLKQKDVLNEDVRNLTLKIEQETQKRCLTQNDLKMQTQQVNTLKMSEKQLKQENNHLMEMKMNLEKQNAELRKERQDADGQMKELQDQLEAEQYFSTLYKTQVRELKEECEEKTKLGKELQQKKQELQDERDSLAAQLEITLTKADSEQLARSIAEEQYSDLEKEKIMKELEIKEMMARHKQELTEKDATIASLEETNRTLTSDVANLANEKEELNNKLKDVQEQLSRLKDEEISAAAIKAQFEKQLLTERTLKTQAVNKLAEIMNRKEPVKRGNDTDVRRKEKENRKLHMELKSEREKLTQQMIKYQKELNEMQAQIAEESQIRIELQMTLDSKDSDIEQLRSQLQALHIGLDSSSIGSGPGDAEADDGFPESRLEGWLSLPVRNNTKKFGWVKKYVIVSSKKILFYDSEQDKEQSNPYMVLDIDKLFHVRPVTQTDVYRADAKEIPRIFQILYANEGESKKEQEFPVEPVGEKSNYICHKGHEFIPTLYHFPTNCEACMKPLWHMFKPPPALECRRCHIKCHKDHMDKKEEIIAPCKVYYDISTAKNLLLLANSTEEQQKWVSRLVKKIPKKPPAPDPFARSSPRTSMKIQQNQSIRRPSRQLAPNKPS", "test": "Inhibition of ROCK2 (unknown origin) at 1 uM relative to control"}, "[10]": {"biological_target": "Proto-oncogene tyrosine-protein kinase ROS (Homo sapiens) (UniProt P08922)", "sequence (P08922 whole entry)": "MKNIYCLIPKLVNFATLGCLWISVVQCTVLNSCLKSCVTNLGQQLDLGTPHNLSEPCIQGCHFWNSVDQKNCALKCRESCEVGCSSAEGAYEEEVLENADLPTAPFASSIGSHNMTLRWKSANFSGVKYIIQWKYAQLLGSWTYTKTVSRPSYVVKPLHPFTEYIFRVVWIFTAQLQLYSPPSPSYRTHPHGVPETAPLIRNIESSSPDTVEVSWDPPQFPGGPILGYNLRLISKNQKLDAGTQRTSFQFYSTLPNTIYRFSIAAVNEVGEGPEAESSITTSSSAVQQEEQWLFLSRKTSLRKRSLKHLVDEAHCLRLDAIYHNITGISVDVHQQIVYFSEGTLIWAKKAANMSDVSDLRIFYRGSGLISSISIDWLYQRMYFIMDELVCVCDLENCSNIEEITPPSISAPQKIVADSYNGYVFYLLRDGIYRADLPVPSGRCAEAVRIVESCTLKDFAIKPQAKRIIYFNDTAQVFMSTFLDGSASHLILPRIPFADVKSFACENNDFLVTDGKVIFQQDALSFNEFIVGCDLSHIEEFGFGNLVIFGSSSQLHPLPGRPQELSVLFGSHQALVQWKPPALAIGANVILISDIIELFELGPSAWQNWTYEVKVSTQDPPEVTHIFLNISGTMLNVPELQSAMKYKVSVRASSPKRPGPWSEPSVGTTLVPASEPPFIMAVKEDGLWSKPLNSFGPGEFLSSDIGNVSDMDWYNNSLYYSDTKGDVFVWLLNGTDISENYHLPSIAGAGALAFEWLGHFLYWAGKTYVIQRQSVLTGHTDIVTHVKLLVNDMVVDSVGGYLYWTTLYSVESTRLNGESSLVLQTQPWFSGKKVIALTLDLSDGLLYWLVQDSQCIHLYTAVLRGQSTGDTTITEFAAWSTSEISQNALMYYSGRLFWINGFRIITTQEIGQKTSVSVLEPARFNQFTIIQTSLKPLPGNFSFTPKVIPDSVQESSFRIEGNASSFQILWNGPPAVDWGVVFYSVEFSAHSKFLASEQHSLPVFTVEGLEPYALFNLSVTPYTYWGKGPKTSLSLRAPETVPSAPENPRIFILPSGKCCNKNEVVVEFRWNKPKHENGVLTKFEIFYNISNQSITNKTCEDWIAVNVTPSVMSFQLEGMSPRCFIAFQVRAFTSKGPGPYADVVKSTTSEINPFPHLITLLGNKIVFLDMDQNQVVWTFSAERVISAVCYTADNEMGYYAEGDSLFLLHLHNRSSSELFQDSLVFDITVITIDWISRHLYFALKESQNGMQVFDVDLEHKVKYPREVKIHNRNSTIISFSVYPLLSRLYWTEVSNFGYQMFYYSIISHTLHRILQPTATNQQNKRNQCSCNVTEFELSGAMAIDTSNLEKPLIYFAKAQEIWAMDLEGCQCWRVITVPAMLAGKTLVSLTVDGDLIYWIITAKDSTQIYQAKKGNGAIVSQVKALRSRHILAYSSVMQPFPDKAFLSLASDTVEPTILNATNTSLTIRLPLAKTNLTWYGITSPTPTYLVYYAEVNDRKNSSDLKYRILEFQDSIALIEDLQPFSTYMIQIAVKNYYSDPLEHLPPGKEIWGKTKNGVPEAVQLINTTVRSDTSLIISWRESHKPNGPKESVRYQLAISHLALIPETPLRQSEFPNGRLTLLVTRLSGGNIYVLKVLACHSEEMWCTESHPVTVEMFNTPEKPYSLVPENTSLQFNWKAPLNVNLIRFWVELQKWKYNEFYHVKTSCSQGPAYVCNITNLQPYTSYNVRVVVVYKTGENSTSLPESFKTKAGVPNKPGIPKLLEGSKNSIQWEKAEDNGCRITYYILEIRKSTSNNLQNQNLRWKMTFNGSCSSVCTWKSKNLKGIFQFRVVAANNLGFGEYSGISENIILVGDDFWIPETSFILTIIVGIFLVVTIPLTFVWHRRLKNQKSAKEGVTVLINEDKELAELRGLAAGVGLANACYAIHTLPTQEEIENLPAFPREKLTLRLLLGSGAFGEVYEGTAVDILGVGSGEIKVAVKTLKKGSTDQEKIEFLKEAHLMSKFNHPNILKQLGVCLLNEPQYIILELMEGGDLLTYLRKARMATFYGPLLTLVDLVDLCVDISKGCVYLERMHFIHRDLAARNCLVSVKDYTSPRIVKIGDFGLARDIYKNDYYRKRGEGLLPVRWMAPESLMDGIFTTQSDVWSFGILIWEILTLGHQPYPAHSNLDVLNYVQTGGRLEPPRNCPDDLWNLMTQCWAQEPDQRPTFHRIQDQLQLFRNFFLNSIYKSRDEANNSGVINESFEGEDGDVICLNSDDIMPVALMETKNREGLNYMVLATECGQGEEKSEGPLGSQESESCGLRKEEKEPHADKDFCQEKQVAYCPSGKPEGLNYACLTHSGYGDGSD", "test": "Inhibition of ROS1 (unknown origin) at 1 uM relative to control"}}, "data": [{"smiles": "C=CC(=O)Nc1cc(Nc2nccc(-c3cn4c5c(cccc35)CCC4)n2)c(OC)cc1N(C)CCN(C)C", "values": [{"measurement": "half-life", "setting": "[1]", "value": "> 3", "unit": "h"}, {"measurement": "MRT", "setting": "[2]", "value": 4.7, "unit": "h"}, {"measurement": "Activity", "setting": "NCI-H1975 [3]", "value": 527.78, "unit": "mm3"}, {"measurement": "inhibition in vivo at 20 mg/kg", "setting": "NCI-H1975 [4]", "value": 96.3, "unit": "%"}, {"measurement": "inhibition", "setting": "[5]", "value": 7, "unit": "%"}, {"measurement": "inhibition", "setting": "[6]", "value": 3, "unit": "%"}, {"measurement": "inhibition", "setting": "[7]", "value": 15, "unit": "%"}, {"measurement": "inhibition", "setting": "[8]", "value": -2, "unit": "%"}, {"measurement": "inhibition", "setting": "[9]", "value": 0, "unit": "%"}, {"measurement": "inhibition", "setting": "[10]", "value": 94, "unit": "%"}]}]}
